# Compounds with a hit are over-represented: about 4.1% of the library has one in this group of screens.
# KCNQ1 block – human KCNQ1 channel inhibition; B-score at 10 µM; P51787; CHO-K1 KCNQ1, FluxOR thallium flux fluorescence; stronger effect = higher value; 310,000 tested, 1.3% active;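 active = compounds whose thallium flux B-score, printed positive for inhibition, exceeds three library SD while starting fluorescence stays within three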;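 also: channel opened by potassium depolarization with thallium stimulus after 20 min compound exposure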
# KCNK9 inh – blocks the human KCNK9 two-pore domain potassium channel; HEK293 KCNK9, FluxOR thallium flux fluorescence; stronger effect = lower value; B-score at 10 µM; 310,000 tested, 1.2% active; AID 488922;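 active = ratio B-score over 3 SD below the library mean, with starting fluorescence within 5 SD of its mean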;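 also: negative B-score means less thallium flux so channel inhibition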
# KCC2 mod – modulates chloride dependent transport by human KCC2; Q9H2X9; KCC2 cells, thallium flux FluoZin-2 fluorescence; B-score of Tl+ flux slope (higher = more flux/activation; lower = inhibition) at 10 µM; 190,000 tested, 2.2% active;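 active = thallium flux slope and its plate-corrected score both differing from the plate sample mean at a set confidence after two filtering rounds, in either direction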;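 also: slope of fluorescence scaled to starting intensity during 10 to 20 s after thallium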
# hERG protect – hERG (human) protection from proarrhythmic block | activation (rescue from dofetilide block), less the hit threshold, % at 10 µM | CHO-hERG, FluxOR thallium flux, dofetilide IC70 present | Q12809 | AID 1511 | 310,000 tested, 0.51% active;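 active = activation above the mean of controls blocked by dofetilide plus 5 SD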;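 also: thallium influx through hERG after potassium depolarization seen as dye fluorescence rise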
# KCNK3 block – human KCNK3 channel inhibition, primary screen | O14649 | 340,000 tested, 0.84% active | CHO-KCNK3 thallium flux, FluxOR fluorescence; stronger effect = lower value | AID 602410 | B-score at 10 µM;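 active = B-score under library mean minus 4 SD, starting fluorescence ratio at most library mean plus 5 SD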;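 also: more negative B-score means stronger inhibition of thallium flux through KCNK3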
# KCNQ1 act – potentiates or activates the human KCNQ1 potassium channel; P51787; CHO-K1 KCNQ1, thallium flux FluxOR fluorescence; stronger effect = higher value; B-score at 10 µM; 310,000 tested, 0.35% active;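 active = fluorescence ratio B-score, a plate-corrected score, at least three library SD, with initial intensity B-score within 5 SD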
#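 Test system: CHO-K1 cells stably expressing KCNQ1 / Medium: assay buffer / Also added: depolarizing K+/Tl+ stimulus, K2SO4 and Tl2SO4 each 12.5 mM in 5x stock / Incubation: 90 min dye loading and 20 min compound exposure, both at room temperature / Signal: thallium influx via FluxOR fluorescence, kinetic imaging / Evaluation: B score of baseline-normalized fluorescence ratio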
# KCNK9 inh conf – confirmation of human KCNK9 potassium channel inhibitors; shares compounds with KCNK9 inh; HEK293 KCNK9 cells, FluxOR thallium flux fluorescence; inhibition, % at 10 µM; 4,900 tested, 43% active; AID 492992;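 active = thallium signal inhibited by more than 5 SD of the compound-free buffer control wells, on both duplicate plates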;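 also: 0% = assay buffer control wells without compound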
# Kir2-1 spec – selectivity of KCNK9 modulators against mouse Kir2.1 | shares compounds with KCNK9 inh | 4,900 tested, 4% active | Kir2.1 cells, FluxOR thallium flux fluorescence | inhibition, % at 10 µM | AID 492993;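 active = thallium signal drop more than 5 SD beyond the mean of the no-compound control wells, seen in both duplicate plates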;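 also: signal is fluorescence rise after thallium addition divided by baseline fluorescence; plate controls were assay buffer only for no effect and full block by chlorpromazine control for full effect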
# KCNK9 uninduced – non-induced cell nonspecific activity of KCNK9 modulators; shares compounds with KCNK9 inh; non-induced KCNK9-HEK293, FluxOR thallium flux; inhibition, % at 10 µM; 4,900 tested, 40% active;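 active = thallium signal drop beyond 5 SD of the untreated control mean, on both duplicate plates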;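 also: plate controls were buffer only IC0 wells for no effect and SID17386958 at its maximal inhibitory level for full effect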
# * hit, by the source's call; i = inactive; . = not tested or not shown.
SMILES,KCNQ1 block,KCNK9 inh,KCC2 mod,hERG protect,KCNK3 block,KCNQ1 act,KCNK9 inh conf,Kir2-1 spec,KCNK9 uninduced
CCOc1ccc(NC(=O)c2ccccc2OCC(=O)c2ccccc2)cc1,i,-14.4*,-0.424,-10.7,i,i,41.5%*,i,i
Cc1sc2nc(CSc3ccccc3)nc(N3CCOCC3)c2c1C,i,i,-0.587,-12.0,i,i,i,i,32.5%*
COc1ccc(N2C(=O)C(Cl)=C(NCc3ccccc3)C2=O)cc1,i,i,-1.11,-6.8,i,i,.,.,.
OCC[C@H]1C[C@@H](O)[C@H](O)[C@@]2(Cc3ccccc3CCO2)O1,.,.,.,.,i,.,.,.,.
CCOC(=O)c1[nH]c2ccccc2c1NC(=O)NC1CCCCC1,i,i,.,-0.6,i,i,.,.,.
Cc1cccc(C(=O)O/N=C/c2c(Cl)n(C)c3ccccc23)c1,i,-12.1*,-0.516,-7.5,i,i,48.0%*,i,34.5%*
Cn1nc(C(C)(C)C)c([N+](=O)[O-])c1C(=O)N1CCCCCC1,i,i,.,-7.3,i,i,.,.,.
CCCCN(C)CCNC(=O)C(=O)c1c(C)[nH]c2ccccc12,i,i,-0.0556,-5.2,i,i,.,.,.
COc1ccccc1C/C(N)=N/OC(=O)COc1cccc(C)c1,i,i,-0.34,-8.9,i,i,i,i,i
Cc1cc(C)cc(CC2CC(=O)N(c3ccc4c(c3)OCCO4)C2=O)c1 (stereo not drawn),i,i,.,-3.2,i,i,i,i,i
CCOC(=O)N1CCN(c2c(N3CCN(c4ccccc4OC)CC3)c(=O)c2=O)CC1,i,i,-0.676,-1.7,i,i,.,.,.
CN1C2CCC1/C(=C\c1ccc(F)cc1)C(=O)/C2=C/c1ccc(F)cc1,i,i,0.546,-4.0,i,i,.,.,.
COc1ccccc1CN1C(=O)CN(C2CCCCCC2)C(=O)C1c1ccc(F)cc1 (stereo not drawn),i,i,-0.525,-12.1,i,i,.,.,.
COc1ccc(NC(=O)C23CC4CC(C2)CC(c2ccc(C)cc2)(C4)C3)cc1,i,i,-0.741,-12.2,i,i,i,i,i
Cc1c(C(=O)OCC(=O)Nc2c(C)n(C)n(-c3ccccc3)c2=O)oc2ccccc12,i,i,0.469,-10.6,i,i,.,.,.
O=C(NC1CC1)c1cccc(NC(=O)C2CCCC2)c1,.,.,.,.,i,.,.,.,.
CCN(CC)CCN(C(=O)c1ccc2c(c1)OCCO2)c1nc2ccc(C)cc2s1,i,i,.,-14.7,i,i,.,.,.
O=S(=O)(c1ccc(Cl)cc1)N1CCN(S(=O)(=O)N2CCCCCC2)CC1,i,i,0.656,-1.9,i,i,.,.,.
O=C(c1ccco1)N(CCC(c1ccccc1)c1ccco1)Cc1ccco1 (stereo not drawn),i,-8.2*,-0.0746,-19.3,i,i,40.0%*,i,36.5%*
CCOc1ccc(N(C)S(=O)(=O)c2cc(-c3cc(C)no3)ccc2C(C)C)cc1,i,-9.53*,.,-19.3,i,i,51.5%*,i,42.0%*
COc1cccc(CN2CCN(Cc3cc(OC)c(OC)cc3[N+](=O)[O-])CC2)c1,i,i,0.135,-5.3,i,i,i,i,i
COc1ccc(NC(=O)CC(C)CC(=O)NCc2ccc(F)cc2)c(OC)c1 (stereo not drawn),i,i,.,-14.6,i,i,.,.,.
